# ChEMBL document CHEMBL5724801, “EUbOPEN Chemogenomics Library - Multiplex” (2024)
# Several values for one entry are separate records, joined by “and”; a condition that tells them apart may be missing. Equal entries are not always repeated.
# Legend:
# Fibroblast = experiment: Multiplex assay against human fibroblast; type: toxicity, cell-based
# Method in brief: (§1)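 Live cells were stained at seeding with Hoechst33342, BioTracker Green Microtubule Cytoskeleton Dye, MitoTracker Red and Annexin V Alexa Fluor 680. Following compound addition, they were imaged on a CQ1 microscope at 37°C and 5% CO2 and gated by CellPathfinder machine learning into Hoechst high-intensity objects or normal cells, with normal cells split into healthy, pyknosed or fragmented nuclei and pyknosed cells into mitotic or apoptotic. Tubulin, mitochondrial-mass and membrane-permeability phenotypes are per cents of healthy-nucleus cells.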
# U2OS = experiment: Multiplex assay against U2OS; type: toxicity, cell-based; conditions: human; method in brief: as §1
# [1] = 12 h, 1 µM, compound concentration 1 uM
# [2] = 12 h, 10 µM, compound concentration 10 uM
# [3] = 24 h, 1 µM, compound concentration 1 uM
# [4] = 24 h, 10 µM, compound concentration 10 uM
# [5] = 48 h, 1 µM, compound concentration 1 uM
# [6] = 48 h, 10 µM, compound concentration 10 uM
compound,measurement,setting,value
Cc1cc(C)cc(C(=O)NOCCCCCC(=O)NO)c1,Population Apoptotic (%),Fibroblast; [1],12.9% and 17.65%
same,Population Fragmented Nuclei (%),Fibroblast; [1],11.22% and 2.55%
same,Population Healthy Nuclei (%),Fibroblast; [1],72.96% and 88.78%
same,Population Hoechst High Intensity Objects (%),Fibroblast; [1],0%
same,Population Membrane Permeable-Phenotype (%),Fibroblast; [1],5.59% and 1.15%
same,Population Mitochondria Different-Phenotype (%),Fibroblast; [1],6.99% and 10.34%
same,Population Mitotic Cells (%),Fibroblast; [1],87.1% and 82.35%
same,Population Normal (%),Fibroblast; [1],100%
same,Population Pyknosed Nuclei (%),Fibroblast; [1],15.82% and 8.67%
same,Population Tubulin-Different-Phenotype (%),Fibroblast; [1],8.39% and 11.49%
same,Total Cell Count,Fibroblast; [1],196
same,Population Apoptotic (%),Fibroblast; [2],12% and 31.25%
same,Population Fragmented Nuclei (%),Fibroblast; [2],15.5% and 6.05%
same,Population Healthy Nuclei (%),Fibroblast; [2],72% and 86.51%
same,Population Hoechst High Intensity Objects (%),Fibroblast; [2],0%
same,Population Membrane Permeable-Phenotype (%),Fibroblast; [2],6.94% and 1.61%
same,Population Mitochondria Different-Phenotype (%),Fibroblast; [2],5.56% and 6.45%
same,Population Mitotic Cells (%),Fibroblast; [2],88% and 68.75%
same,Population Normal (%),Fibroblast; [2],100%
same,Population Pyknosed Nuclei (%),Fibroblast; [2],12.5% and 7.44%
same,Population Tubulin-Different-Phenotype (%),Fibroblast; [2],9.03% and 6.45%
same,Total Cell Count,Fibroblast; [2],200 and 215
same,Population Apoptotic (%),Fibroblast; [3],13.33% and 23.08%
same,Population Fragmented Nuclei (%),Fibroblast; [3],12.92% and 3.9%
same,Population Healthy Nuclei (%),Fibroblast; [3],79.9% and 89.76%
same,Population Hoechst High Intensity Objects (%),Fibroblast; [3],0%
same,Population Membrane Permeable-Phenotype (%),Fibroblast; [3],4.79% and 2.17%
same,Population Mitochondria Different-Phenotype (%),Fibroblast; [3],3.59% and 7.07%
same,Population Mitotic Cells (%),Fibroblast; [3],86.67% and 76.92%
same,Population Normal (%),Fibroblast; [3],100%
same,Population Pyknosed Nuclei (%),Fibroblast; [3],7.18% and 6.34%
same,Population Tubulin-Different-Phenotype (%),Fibroblast; [3],3.59% and 8.15%
same,Total Cell Count,Fibroblast; [3],209 and 205
same,Population Apoptotic (%),Fibroblast; [4],63.64% and 52.94%
same,Population Healthy Nuclei (%),Fibroblast; [4],80.39% and 88.26%
same,Population Hoechst High Intensity Objects (%),Fibroblast; [4],0%
same,Population Membrane Permeable-Phenotype (%),Fibroblast; [4],3.66% and 0%
same,Population Mitochondria Different-Phenotype (%),Fibroblast; [4],2.44% and 4.26%
same,Population Mitotic Cells (%),Fibroblast; [4],36.36% and 47.06%
same,Population Normal (%),Fibroblast; [4],100%
same,Population Pyknosed Nuclei (%),Fibroblast; [4],5.39% and 7.98%
same,Population Tubulin-Different-Phenotype (%),Fibroblast; [4],3.66% and 2.66%
same,Total Cell Count,Fibroblast; [4],204 and 213
same,Population Apoptotic (%),Fibroblast; [5],47.37% and 53.33%
same,Population Fragmented Nuclei (%),Fibroblast; [5],8.06% and 10.87%
same,Population Healthy Nuclei (%),Fibroblast; [5],82.94% and 82.61%
same,Population Hoechst High Intensity Objects (%),Fibroblast; [5],0%
same,Population Membrane Permeable-Phenotype (%),Fibroblast; [5],0.57% and 1.58%
same,Population Mitotic Cells (%),Fibroblast; [5],52.63% and 46.67%
same,Population Normal (%),Fibroblast; [5],100%
same,Population Pyknosed Nuclei (%),Fibroblast; [5],9% and 6.52%
same,Population Tubulin-Different-Phenotype (%),Fibroblast; [5],2.29% and 8.42%
same,Total Cell Count,Fibroblast; [5],211 and 230
same,Population Apoptotic (%),Fibroblast; [6],44.19% and 95.35%
same,Population Healthy Nuclei (%),Fibroblast; [6],57.64% and 74.04%
same,Population Hoechst High Intensity Objects (%),Fibroblast; [6],0%
same,Population Membrane Permeable-Phenotype (%),Fibroblast; [6],1.71% and 10.39%
same,Population Normal (%),Fibroblast; [6],100%
same,Population Pyknosed Nuclei (%),Fibroblast; [6],21.18% and 20.67%
same,Population Tubulin-Different-Phenotype (%),Fibroblast; [6],4.27% and 13.64%
same,Total Cell Count,Fibroblast; [6],203 and 208
same,Population Apoptotic (%),U2OS; [1],33.33% and 45.83%
same,Population Fragmented Nuclei (%),U2OS; [1],2.19% and 1.16%
same,Population Healthy Nuclei (%),U2OS; [1],82.02% and 84.97%
same,Population Hoechst High Intensity Objects (%),U2OS; [1],0%
same,Population Membrane Permeable-Phenotype (%),U2OS; [1],0.53% and 4.08%
same,Population Mitochondria Different-Phenotype (%),U2OS; [1],0.27% and 4.08%
same,Population Mitotic Cells (%),U2OS; [1],66.67% and 54.17%
same,Population Normal (%),U2OS; [1],100%
same,Population Pyknosed Nuclei (%),U2OS; [1],15.79% and 13.87%
same,Population Tubulin-Different-Phenotype (%),U2OS; [1],0.8% and 1.36%
same,Total Cell Count,U2OS; [1],456 and 173
same,Population Apoptotic (%),U2OS; [2],27.78% and 30.23%
same,Population Fragmented Nuclei (%),U2OS; [2],2.46% and 2.56%
same,Population Healthy Nuclei (%),U2OS; [2],79.85% and 69.87%
same,Population Hoechst High Intensity Objects (%),U2OS; [2],0%
same,Population Membrane Permeable-Phenotype (%),U2OS; [2],1.23% and 4.59%
same,Population Mitochondria Different-Phenotype (%),U2OS; [2],0.31% and 9.17%
same,Population Mitotic Cells (%),U2OS; [2],72.22% and 69.77%
same,Population Normal (%),U2OS; [2],100%
same,Population Pyknosed Nuclei (%),U2OS; [2],17.69% and 27.56%
same,Population Tubulin-Different-Phenotype (%),U2OS; [2],2.46% and 1.83%
same,Total Cell Count,U2OS; [2],407 and 156
same,Population Apoptotic (%),U2OS; [3],42.11% and 38.46%
same,Population Fragmented Nuclei (%),U2OS; [3],5.65% and 5.61%
same,Population Healthy Nuclei (%),U2OS; [3],59.88% and 61.22%
same,Population Hoechst High Intensity Objects (%),U2OS; [3],0%
same,Population Membrane Permeable-Phenotype (%),U2OS; [3],0.67% and 1.67%
same,Population Mitochondria Different-Phenotype (%),U2OS; [3],0.34% and 5%
same,Population Mitotic Cells (%),U2OS; [3],57.89% and 61.54%
same,Population Normal (%),U2OS; [3],100%
same,Population Pyknosed Nuclei (%),U2OS; [3],34.48% and 33.16%
same,Population Tubulin-Different-Phenotype (%),U2OS; [3],3.37% and 1.67%
same,Total Cell Count,U2OS; [3],496 and 196
